The source made the active and inactive calls. No cut-off for these calls is given here.

The values below come from ChEMBL document CHEMBL3351279, “Topoisomerase II inhibitors from the roots of Stellera chamaejasme L” (Bioorg Med Chem, 2014).

Assay [1] concerns the target DNA topoisomerase 2-alpha (Homo sapiens) (UniProt P11388). Description: Inhibition of DNA topoisomerase-2 (unknown origin) assessed as inhibition of kDNA decatenation at 100 uM after 15 mins by agarose gel electrophoresis.
The subject of assay [2] is A549. Put plainly: Cytotoxicity against human A549 cells after 72 hrs by SRB assay. The format is functional, cell-based. The note with it: A549, 72 h. The gist of the method: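 A549 cells grown in F12 with 10% heat-inactivated FBS (37°C, 5% CO2), seeded overnight, then exposed 72 h. Fixed in cold 10% TCA for 1 h at 4°C, stained with 4 mg/mL SRB in 1% acetic acid for 15 min, solubilized in 10 mM Tris-HCl, read at A560. Inhibition = [1 − A560treated/A560control]×100%; IC50 by Logit method, at least three independent tests.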

In assay [3] the target is T1, DNA topoisomerase 1 (Homo sapiens) (UniProt P11387).
T1 sequence (whole entry): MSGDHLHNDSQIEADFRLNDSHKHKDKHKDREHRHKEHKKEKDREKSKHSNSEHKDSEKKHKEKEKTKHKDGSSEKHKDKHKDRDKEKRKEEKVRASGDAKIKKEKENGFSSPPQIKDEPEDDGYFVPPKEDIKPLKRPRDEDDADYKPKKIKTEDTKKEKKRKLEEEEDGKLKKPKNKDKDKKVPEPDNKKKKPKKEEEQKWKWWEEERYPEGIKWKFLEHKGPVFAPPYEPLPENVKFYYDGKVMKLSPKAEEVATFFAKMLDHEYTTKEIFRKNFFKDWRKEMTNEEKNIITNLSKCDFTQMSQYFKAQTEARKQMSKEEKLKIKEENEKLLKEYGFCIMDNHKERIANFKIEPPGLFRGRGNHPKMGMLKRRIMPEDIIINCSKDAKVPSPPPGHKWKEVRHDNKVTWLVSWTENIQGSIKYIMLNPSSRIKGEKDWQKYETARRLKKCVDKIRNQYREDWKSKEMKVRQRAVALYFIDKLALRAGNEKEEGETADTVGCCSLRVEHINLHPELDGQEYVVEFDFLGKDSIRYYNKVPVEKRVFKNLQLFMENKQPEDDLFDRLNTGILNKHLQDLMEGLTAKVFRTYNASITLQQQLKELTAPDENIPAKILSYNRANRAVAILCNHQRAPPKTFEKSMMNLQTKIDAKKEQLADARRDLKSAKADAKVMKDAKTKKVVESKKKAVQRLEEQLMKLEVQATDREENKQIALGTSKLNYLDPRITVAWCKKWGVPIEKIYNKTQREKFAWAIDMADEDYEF
Description: Inhibition of DNA topoisomerase-1 (unknown origin) assessed as inhibition of supercoiled pBR322 relaxation up to 100 uM after 15 mins by gel electrophoresis. The essentials:
(§1)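 Supercoiled pBR322 relaxation with compounds at 100 µM. Topo I: 12.5 µg/mL DNA, 0.01 unit/µL enzyme, no ATP. Topo IIα: 6.67 µg/mL DNA, 0.0467 units/µL enzyme, 1 mM ATP. 37°C for 15 min, SDS stop, 1% agarose/TAE gel at 4 V/cm for 1 h, ethidium bromide stain.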

The target of assay [4] is DNA topoisomerase 2-alpha (Homo sapiens) (UniProt P11388). Put plainly: Inhibition of DNA topoisomerase-2 (unknown origin) assessed as inhibition of supercoiled pBR322 relaxation at 100 uM after 15 mins by gel electrophoresis. The gist of the method: as §1
The subject of assay [5] is A549. Description: Cell cycle arrest in human A549 cells assessed as accumulation at G2/M phase at 10 to 300 nM after 24 hrs by propidium iodide staining-based flow cytometry. The format is functional. On the technique in general: In flow cytometry, cells or beads pass a laser one at a time.
In assay [6] the test system is A549. Put plainly: Induction of apoptosis in human A549 cells assessed as early apoptotic cells at 30 nM after 48 hrs by Annexin V/propidium iodide staining-based flow cytometry (reference value: 5.75%). The format is functional. The essentials:
(§2)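 After 48 h exposure, A549 cells resuspended in cold binding buffer with Annexin-V-FITC and PI, kept 10 min at room temperature in the dark, then analyzed on a FACSCalibur. Annexin-V+/PI− cells counted as early apoptotic.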

The subject of assay [7] is A549. Put plainly: Cell cycle arrest in human A549 cells assessed as accumulation at G2 phase at 300 nM after 24 hrs by propidium iodide staining-based flow cytometry (reference value: 18%). The format is functional.
Assay [8] has as its system A549. Description: Induction of apoptosis in human A549 cells assessed as early apoptotic cells at 10 nM after 48 hrs by Annexin V/propidium iodide staining-based flow cytometry (reference value: 5.75%). The format is functional. The gist of the method: as §2

DNA topoisomerase 2-alpha (Homo sapiens), sequence (P11388 whole entry): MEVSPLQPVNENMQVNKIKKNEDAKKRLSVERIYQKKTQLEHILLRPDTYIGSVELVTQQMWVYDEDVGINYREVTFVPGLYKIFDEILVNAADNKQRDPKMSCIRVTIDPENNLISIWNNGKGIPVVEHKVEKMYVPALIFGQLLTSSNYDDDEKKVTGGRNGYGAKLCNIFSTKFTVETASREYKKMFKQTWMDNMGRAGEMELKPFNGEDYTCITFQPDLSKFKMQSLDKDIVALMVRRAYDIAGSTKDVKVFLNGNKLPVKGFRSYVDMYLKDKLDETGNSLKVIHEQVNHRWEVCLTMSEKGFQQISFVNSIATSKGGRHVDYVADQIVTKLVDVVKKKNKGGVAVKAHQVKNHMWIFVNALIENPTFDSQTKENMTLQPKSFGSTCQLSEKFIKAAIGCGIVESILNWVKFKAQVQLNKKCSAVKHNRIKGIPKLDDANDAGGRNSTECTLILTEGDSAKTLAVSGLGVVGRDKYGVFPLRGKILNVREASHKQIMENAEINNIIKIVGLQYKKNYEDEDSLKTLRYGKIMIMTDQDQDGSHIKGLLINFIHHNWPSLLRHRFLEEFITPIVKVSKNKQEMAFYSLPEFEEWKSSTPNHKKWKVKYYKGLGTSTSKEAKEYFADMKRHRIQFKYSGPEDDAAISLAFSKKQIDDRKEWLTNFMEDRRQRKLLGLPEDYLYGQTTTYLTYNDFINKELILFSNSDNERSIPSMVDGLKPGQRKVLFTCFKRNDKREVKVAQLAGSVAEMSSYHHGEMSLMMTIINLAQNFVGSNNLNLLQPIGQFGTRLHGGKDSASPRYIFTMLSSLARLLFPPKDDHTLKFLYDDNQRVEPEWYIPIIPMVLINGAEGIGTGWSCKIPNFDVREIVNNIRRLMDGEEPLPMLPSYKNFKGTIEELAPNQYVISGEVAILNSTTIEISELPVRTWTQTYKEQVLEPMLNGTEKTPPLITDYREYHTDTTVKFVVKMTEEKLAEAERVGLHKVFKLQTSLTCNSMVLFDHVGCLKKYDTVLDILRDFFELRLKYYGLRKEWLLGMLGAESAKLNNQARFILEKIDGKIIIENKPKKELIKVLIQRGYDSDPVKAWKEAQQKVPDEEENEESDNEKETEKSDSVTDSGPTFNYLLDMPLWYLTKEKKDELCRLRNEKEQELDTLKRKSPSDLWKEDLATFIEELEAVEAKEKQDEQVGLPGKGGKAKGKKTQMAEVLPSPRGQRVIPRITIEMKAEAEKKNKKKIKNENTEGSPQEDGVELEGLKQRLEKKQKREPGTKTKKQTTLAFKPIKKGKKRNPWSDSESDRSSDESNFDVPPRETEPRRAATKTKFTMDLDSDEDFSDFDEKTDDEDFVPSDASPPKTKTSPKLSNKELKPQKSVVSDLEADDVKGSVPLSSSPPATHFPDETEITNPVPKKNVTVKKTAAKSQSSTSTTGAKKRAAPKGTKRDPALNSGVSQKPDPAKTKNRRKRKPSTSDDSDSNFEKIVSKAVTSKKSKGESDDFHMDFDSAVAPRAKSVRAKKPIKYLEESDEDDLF

As usually defined, the IC50 is the concentration needed to halve the response being measured. Read a high IC50 as weaker potency. Regarding `C=C(C)[C@]12C[C@@H](C)[C@@]34O[C@](/C=C/C=C/CCCCCCCCC)(O[C@@H]1[C@@H]3[C@@H]1O[C@]1(CO)[C@@H](O)[C@]1(O)C(=O)C(C)=C[C@H]14)O2`, the inhibition result in assay [1] and in assay [4] was “Active” each time. This compound also returned a 50% inhibitory concentration (IC50) in assay [2] of 0.7 nM. Moreover, in assay [3], the inhibition result was “inactive”.

Regarding `C=C(C)[C@@]12O[C@@]3(/C=C/C=C/CCCCCCCCC)O[C@@H]1[C@@H]1[C@@H]4O[C@]4(CO)[C@@H](O)[C@]4(O)C(=O)C(C)=C[C@H]4[C@@]1(O3)[C@H](C)[C@H]2OC(C)=O`, in assay [2], the IC50 came out at 0.4 nM.

Regarding `C=C(C)[C@]1(OC(=O)/C=C\C=C\CCCCCCCCC)C[C@@H](C)[C@@]2(O)[C@H]([C@H]1O)[C@@H]1O[C@]1(CO)[C@@H](O)[C@]1(O)C(=O)C(C)=C[C@H]12`, the inhibition entry in assay [1] and in assay [4] was “Active” in each case. This compound also showed an IC50 in assay [2] of 2.7 nM. Also, the inhibition entry in assay [3] was “inactive”. Also, the outcome in assay [5] was Active. Further, the Activity was 19.94% in assay [6], over 50% in assay [7] and 17.57% in assay [8].

Turning to `C=C(C)[C@@]1(O)[C@H](OC(=O)/C=C/C=C/CCCCCCCC)[C@@H]2[C@@H]3O[C@]3(CO)[C@@H](O)[C@]3(O)C(=O)C(C)=C[C@H]3[C@@]2(O)[C@H](C)[C@H]1OC(C)=O`, the inhibition entry in assay [1] and in assay [4] was “Active” throughout. Also, the concentration for half-maximal inhibition (IC50) in assay [2] worked out at 24 nM. Besides, the inhibition entry in assay [3] is “inactive”.

Take `COc1cc([C@@H]2c3cc4c(cc3[C@@H](O[C@@H]3O[C@@H]5CO[C@@H](C)O[C@H]5[C@H](O)[C@H]3O)[C@H]3COC(=O)[C@H]23)OCO4)cc(OC)c1O`: the inhibition result in assay [4] was “Active”.

For the compound `C[C@H]1CC=C2[C@H]1C[C@]1(O)C(=O)C[C@@]2(C)C1(C)CO` (stereo not given in full), in assay [2], the IC50 is 1950 nM.

On to `C=C(C)[C@]12C[C@@H](C)[C@@]34O[C@](CCCCCCCCC)(O[C@@H]1[C@@H]3[C@@H]1O[C@]1(CO)[C@@H](O)[C@]1(O)C(=O)C(C)=C[C@H]14)O2` [SIMPLEXIN], for which the IC50 in assay [2] worked out at 0.3 nM.

For the compound `COc1cc(C[C@H]2COC(=O)[C@@H]2Cc2ccc3c(c2)OCO3)ccc1O`, the IC50 in assay [2] came to 273 nM.

Take `COc1cc([C@H]2OC[C@@H]3Cc4cc(OC)c(O)cc4C[C@@H]32)ccc1O`: the inhibition entry in assay [1] and in assay [4] was “Active” in each case. The compound further gave a 50% inhibitory concentration (IC50) in assay [2] of 1530 nM. In assay [3], the inhibition entry is “inactive”.
